Calls of active or inactive are those of the source. The calls are words filed in the database; no cut-off is given here. Square brackets hold non-standard residues; d marks the D form. Peptide text beside a SMILES is read from it. * marks the point of attachment. X4 = O=C1OC2(c3ccc(O)cc3Oc3cc(O)ccc32)c2cccc(NC(=S)*)c21; βAla = NCCC(=O)O
Tests used:
[1] = tested on: DU-145; assay: Cytotoxicity against human DU145 cells assessed as growth inhibition after 72 hrs by MTT assay; type: functional, cell-based; conditions: DU-145, 72 h
Procedure, shortened: (§1)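 Cells plated in 96-well format: DU145 and PC3 at 1500/well, LNCaP at 2500/well on poly-lysine. After 24 h, medium was changed and peptide added for 72 h in RPMI 1640 (5% FBS for DU145, 10% for LNCaP and PC3). MTT at 1 mg/mL final for 4 h (DU145, LNCaP) or 6 h (PC3). Formazan dissolved in 2-propanol-HCl and signal normalized to vehicle (water, 0.1% DMSO). IC50 from curve fitting.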

[2] = target: Furin (Homo sapiens, UniProt P09958); assay: Competitive inhibition of human recombinant furin expressed in Drosophila S2 cells using pyroGlu-Arg-Val-Lys-Arg-methyl-coumaryl-7-amide as substrate at pH 7.5 after 60 mins by spectrofluorometric analysis
Furin, sequence (P09958 whole entry): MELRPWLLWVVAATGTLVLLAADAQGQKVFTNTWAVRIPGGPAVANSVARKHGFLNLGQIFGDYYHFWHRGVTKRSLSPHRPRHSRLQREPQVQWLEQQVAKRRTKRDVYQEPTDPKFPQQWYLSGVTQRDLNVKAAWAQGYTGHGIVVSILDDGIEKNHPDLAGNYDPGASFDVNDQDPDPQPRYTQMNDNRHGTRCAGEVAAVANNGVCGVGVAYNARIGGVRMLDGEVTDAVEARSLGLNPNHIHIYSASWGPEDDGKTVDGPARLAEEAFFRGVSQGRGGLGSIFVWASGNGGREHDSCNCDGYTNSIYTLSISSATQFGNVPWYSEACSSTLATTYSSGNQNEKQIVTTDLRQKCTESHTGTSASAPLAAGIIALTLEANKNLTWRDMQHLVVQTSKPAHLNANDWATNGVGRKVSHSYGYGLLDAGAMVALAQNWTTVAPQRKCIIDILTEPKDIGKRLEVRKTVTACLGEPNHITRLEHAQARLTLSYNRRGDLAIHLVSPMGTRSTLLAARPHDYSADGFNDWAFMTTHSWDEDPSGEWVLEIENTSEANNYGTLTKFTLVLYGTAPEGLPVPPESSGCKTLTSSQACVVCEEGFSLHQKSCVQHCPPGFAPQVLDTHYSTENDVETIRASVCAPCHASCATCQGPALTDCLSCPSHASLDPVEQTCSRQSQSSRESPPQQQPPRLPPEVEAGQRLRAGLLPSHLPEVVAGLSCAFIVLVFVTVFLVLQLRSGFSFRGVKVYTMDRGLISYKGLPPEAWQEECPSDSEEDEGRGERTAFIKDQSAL
Procedure, shortened: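 Recombinant soluble human furin from S2 medium, tested in 100 mM Hepes pH 7.5, 1 mM CaCl₂, 1 mM β-mercaptoethanol, 1.8 mg/mL BSA; substrate 100 μM, 37 °C, 60 min, kinetic fluorescence read. Inhibitors added at decreasing concentrations. Ki derived from IC50 by Cheng–Prusoff using Km 4.61 μM; three independent experiments.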

[3] = target: T1, Proprotein convertase subtilisin/kexin type 6 (Homo sapiens, UniProt P29122); assay: Competitive inhibition of human recombinant PACE4 expressed in Drosophila S2 cells using pyroGlu-Arg-Val-Lys-Arg-methyl-coumaryl-7-amide as substrate at pH 6.5 after 60 mins by spectrofluorometric analysis
T1 sequence (P29122 whole entry): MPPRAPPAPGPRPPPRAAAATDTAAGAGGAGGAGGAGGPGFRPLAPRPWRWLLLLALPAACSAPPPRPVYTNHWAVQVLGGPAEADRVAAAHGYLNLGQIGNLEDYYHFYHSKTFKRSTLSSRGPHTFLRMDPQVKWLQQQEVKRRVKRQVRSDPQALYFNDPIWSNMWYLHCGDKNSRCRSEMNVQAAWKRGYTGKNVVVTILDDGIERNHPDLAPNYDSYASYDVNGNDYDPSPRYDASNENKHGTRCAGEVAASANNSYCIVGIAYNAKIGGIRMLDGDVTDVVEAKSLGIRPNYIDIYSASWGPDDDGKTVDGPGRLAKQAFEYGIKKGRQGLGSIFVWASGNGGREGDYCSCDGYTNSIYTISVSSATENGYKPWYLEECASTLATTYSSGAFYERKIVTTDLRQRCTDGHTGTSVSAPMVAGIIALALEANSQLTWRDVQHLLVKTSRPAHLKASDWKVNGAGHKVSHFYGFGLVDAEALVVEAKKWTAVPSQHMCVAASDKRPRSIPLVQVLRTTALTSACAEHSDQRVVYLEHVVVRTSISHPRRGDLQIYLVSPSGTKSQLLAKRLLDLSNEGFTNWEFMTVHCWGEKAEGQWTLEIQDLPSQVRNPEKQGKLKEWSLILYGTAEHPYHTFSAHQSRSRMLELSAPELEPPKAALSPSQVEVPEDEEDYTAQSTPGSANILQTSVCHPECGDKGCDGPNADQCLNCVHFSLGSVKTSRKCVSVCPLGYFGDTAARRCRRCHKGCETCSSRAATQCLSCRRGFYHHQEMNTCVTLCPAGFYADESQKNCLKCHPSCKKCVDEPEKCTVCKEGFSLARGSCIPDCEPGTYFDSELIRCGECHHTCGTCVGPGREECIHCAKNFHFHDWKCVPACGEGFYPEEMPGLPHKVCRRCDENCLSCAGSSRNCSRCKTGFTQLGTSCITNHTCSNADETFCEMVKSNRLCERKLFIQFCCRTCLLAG
Procedure, shortened: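 Soluble human PACE4 purified from S2 conditioned medium, assayed in 20 mM Bis-Tris pH 6.5, 1 mM CaCl₂, 1.8 mg/mL BSA with 100 μM substrate, 37 °C, 60 min. Real-time fluorescence read; inhibitors added at decreasing concentrations. Ki from IC50 by Cheng–Prusoff, Km 3.5 μM. Means of three independent experiments.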

[4] = species: Homo sapiens; assay: Selectivity ratio of Ki for human recombinant furin to Ki for human recombinant PACE4
[5] = tested on: LNCaP; assay: Cell cycle arrest in human LNCAP cells assessed as accumulation at sub G1 phase at 200 uM after 96 hrs by propidium iodide staining-based FACS flow cytometric analysis (reference value: 0.3 +/- 0.2 %); type: functional
[6] = tested on: LNCaP; assay: Cell cycle arrest in human LNCAP cells assessed as accumulation at G2/M phase at 200 uM after 96 hrs by propidium iodide staining-based FACS flow cytometric analysis (reference value: 10.1 +/- […]); type: functional
[7] = tested on: LNCaP; assay: Cell cycle arrest in human LNCAP cells assessed as accumulation at S phase at 100 uM after 96 hrs by propidium iodide staining-based FACS flow cytometric analysis (reference value: 15.6 +/- 1.3 %); type: functional
[8] = tested on: LNCaP; assay: Cell cycle arrest in human LNCAP cells assessed as accumulation at G0/G1 phase after 96 hrs by propidium iodide staining-based FACS flow cytometric analysis
[9] = tested on: LNCaP; assay: Cell cycle arrest in human LNCAP cells assessed as accumulation at S phase at 200 uM after 96 hrs by propidium iodide staining-based FACS flow cytometric analysis (reference value: 15.6 +/- 1.3 %); type: functional
[10] = tested on: LNCaP; assay: Cell cycle arrest in human LNCAP cells assessed as decrease in accumulation at S phase after 96 hrs by propidium iodide staining-based FACS flow cytometric analysis; type: functional
[11] = tested on: LNCaP; assay: Cytotoxicity against human LNCAP cells assessed as growth inhibition after 72 hrs by MTT assay; type: functional, cell-based; procedure, shortened: as §1
[12] = Stability of the compound in presence of aminopeptidase; type: ADME
[13] = tested on: PC-3; assay: Cytotoxicity against human PC3 cells assessed as growth inhibition after 72 hrs by MTT assay; type: functional, cell-based; procedure, shortened: as §1
[14] = tested on: LNCaP; assay: Cell cycle arrest in human LNCAP cells assessed as accumulation at G0/G1 phase at 100 uM after 96 hrs by propidium iodide staining-based FACS flow cytometric analysis (reference value: 74.3 +/- 0.1 %); type: functional
[15] = tested on: DU-145; assay: Cellular uptake in human DU145 cells at 10 uM after 1 hr by propidium iodide staining-based FACS flow cytometric analysis; type: ADME, cell-based; conditions: du-145, 1 h
Procedure, shortened: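 DU145 cells (4 × 10⁵) incubated 1 h with 10 μM FITC-labeled peptide in serum-free RPMI, then pelleted and washed twice with 0.05% trypsin for 5 min at 37 °C to strip membrane-bound label. Propidium iodide (10 μg/mL, 2 min) used to exclude cells with damaged membranes. At least 10000 events acquired by FACS; uptake reported as geometric mean fluorescence.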

Ratio Ki [4]	SMILES	Ki [2] [nM]	Ki [3] [nM]	also measured
–	CC(=O)OCCOCCOCCOCCOCCOCCOCCOCCN[C@@H](CC(C)C)C(=O)N[C@@H](CC(C)C)C(=O)N[C@@H](CC(C)C)C(=O)N[C@@H](CC(C)C)C(=O)N[C@@H](CCCNC(=N)N)C(=O)N[C@H](C(=O)N[C@@H](CCCCN)C(=O)N[C@@H](CCCNC(=N)N)C(N)=O)C(C)C	480	19	IC50 [1]: > 500000 nM
1.3	CC(C)C[C@H](N)C(=O)N[C@@H](CCCNC(=N)N)C(=O)N[C@@H](CCCNC(=N)N)C(=O)N[C@@H](CCCNC(=N)N)C(=O)N[C@H](C(=O)N[C@@H](CCCCN)C(=O)N[C@@H](CCCNC(=N)N)C(=O)O)C(C)C (H-LRRRVKR-OH)	–	–	–
–	CC(=O)N[C@@H](CC(C)C)C(=O)N[C@@H](CC(C)C)C(=O)N[C@@H](CC(C)C)C(=O)N[C@@H](CCCN=C(N)N)C(=O)N[C@H](C(=O)N[C@@H](CCCCN)C(=O)N[C@@H](CCCN=C(N)N)C(N)=O)C(C)C	400	18	–
–	CC(=O)N[C@H](CC(C)C)C(=O)N[C@@H](CC(C)C)C(=O)N[C@@H](CC(C)C)C(=O)N[C@@H](CC(C)C)C(=O)N[C@@H](CCCNC(=N)N)C(=O)N[C@H](C(=O)N[C@@H](CCCCN)C(=O)N[C@@H](CCCNC(=N)N)C(N)=O)C(C)C	–	–	Activity [5]: 11.8%; Activity [6]: 8.3%; Activity [7]: 11.8%; Activity [8]: Dose-dependent effect; Activity [9]: 8.4%; Activity [10]: Dose-dependent effect
–	CC(=O)N[C@@H](CC(C)C)C(=O)N[C@@H](CC(C)C)C(=O)N[C@@H](CCCN=C(N)N)C(=O)N[C@H](C(=O)N[C@@H](CCCCN)C(=O)N[C@@H](CCCN=C(N)N)C(N)=O)C(C)C	900	240	–
–	CC(=O)CCCCCCCCN[C@@H](CC(C)C)C(=O)N[C@@H](CC(C)C)C(=O)N[C@@H](CC(C)C)C(=O)N[C@@H](CC(C)C)C(=O)N[C@@H](CCCNC(=N)N)C(=O)N[C@H](C(=O)N[C@@H](CCCCN)C(=O)N[C@@H](CCCNC(=N)N)C(N)=O)C(C)C	500	23	IC50 [1]: 80000 nM
–	CC(=O)N[C@@H](CC(C)C)C(=O)N[C@@H](CC(C)C)C(=O)N[C@@H](CC(C)C)C(=O)N[C@@H](CC(C)C)C(=O)N[C@@H](CCCNC(=N)N)C(=O)N[C@H](C(=O)N[C@@H](CCCCN)C(=O)N[C@H](CCCNC(=N)N)C(N)=O)C(C)C (Ac-LLLLRVK[dR]-NH2)	–	–	IC50 [1]: 440000 nM; IC50 [11]: 390000 nM
–	CC(=O)N[C@H](CC(C)C)C(=O)N[C@@H](CC(C)C)C(=O)N[C@@H](CC(C)C)C(=O)N[C@@H](CC(C)C)C(=O)N[C@@H](CCCN=C(N)N)C(=O)N[C@H](C(=O)N[C@@H](CCCCN)C(=O)N[C@@H](CCCN=C(N)N)C(N)=O)C(C)C	–	–	Stability [12]: Stable
–	CC(=O)N[C@@H](CC(C)C)C(=O)N[C@@H](CC(C)C)C(=O)N[C@@H](CC(C)C)C(=O)N[C@@H](CC(C)C)C(=O)N[C@@H](CCCNC(=N)N)C(=O)N[C@H](C(=O)N[C@@H](CCCCN)C(=O)N[C@@H](CCCNC(=N)N)C(N)=O)C(C)C (Ac-LLLLRVKR-NH2)	–	–	growth inhibition (GI) [13]: inactive; Activity [8]: Dose-dependent effect; Activity [9]: 9.3%; Activity [10]: Dose-dependent effect; Activity [14]: 79.7%
2.7	CC(C)[C@H](N)C(=O)N[C@@H](CCCCN)C(=O)N[C@@H](CCCNC(=N)N)C(=O)N[C@@H](CCCNC(=N)N)C(=O)N[C@H](C(=O)N[C@@H](CCCCN)C(=O)N[C@@H](CCCNC(=N)N)C(=O)O)C(C)C (H-VKRRVKR-OH)	–	–	–
–	CC(C)[C@H](N)C(=O)N[C@@H](CCCCN)C(=O)N[C@@H](CCCN=C(N)N)C(=O)N[C@@H](CCCN=C(N)N)C(=O)N[C@H](C(=O)N[C@@H](CCCCN)C(=O)N[C@@H](CCCN=C(N)N)C(=O)O)C(C)C (H-VKRRVKR-OH)	–	2	–
2.2	CC(C)[C@H](N)C(=O)N[C@@H](CCCCN)C(=O)N[C@@H](CCCCN)C(=O)N[C@@H](CCCNC(=N)N)C(=O)N[C@H](C(=O)N[C@@H](CCCCN)C(=O)N[C@@H](CCCNC(=N)N)C(=O)O)[C@@H](C)O (H-VKKRTKR-OH)	–	–	–
1.3	N=C(N)NCCC[C@H](NC(=O)[C@H](CCCCN)NC(=O)[C@H](CO)NC(=O)[C@H](CCCNC(=N)N)NC(=O)[C@H](CCC(=O)O)NC(=O)[C@H](CCCCN)NC(=O)[C@@H](N)CCC(=O)O)C(=O)O (H-EKERSKR-OH)	–	–	–
1	N=C(N)NCCC[C@H](NC(=O)[C@H](CCCCN)NC(=O)[C@H](CCCCN)NC(=O)[C@H](CCCNC(=N)N)NC(=O)[C@H](CC(=O)O)NC(=O)[C@H](Cc1ccccc1)NC(=O)CN)C(=O)O (H-GFDRKKR-OH)	–	–	–
–	CC(C)C[C@H](N)C(=O)N[C@@H](CCCN=C(N)N)C(=O)N[C@@H](CCCN=C(N)N)C(=O)N[C@@H](CCCN=C(N)N)C(=O)N[C@H](C(=O)N[C@@H](CCCCN)C(=O)N[C@@H](CCCN=C(N)N)C(=O)O)C(C)C (H-LRRRVKR-OH)	9	7	–
–	NCCCC[C@H](NC(=O)[C@H](CCCCN)NC(=O)[C@H](CCCN=C(N)N)NC(=O)[C@H](CC(=O)O)NC(=O)[C@H](Cc1ccccc1)NC(=O)CN)C(=O)N[C@@H](CCCN=C(N)N)C(=O)O (H-GFDRKKR-OH)	> 1000	> 1000	–
–	CC(C)C[C@H](NC(=O)CCNC(=S)Nc1cccc2c1C(=O)OC21c2ccc(O)cc2Oc2cc(O)ccc21)C(=O)N[C@@H](CC(C)C)C(=O)N[C@@H](CC(C)C)C(=O)N[C@@H](CC(C)C)C(=O)N[C@@H](CCCNC(=N)N)C(=O)N[C@H](C(=O)N[C@@H](CCCCN)C(=O)N[C@@H](CCCNC(=N)N)C(N)=O)C(C)C ({X4-βAla}-LLLLRVKR-NH2)	–	–	Drug uptake [15]: Active

SMILES	Ratio Ki [4]	Ki [2] [nM]	Ki [3] [nM]	also measured
C[C@H](N)C(=O)N[C@@H](CCCCN)C(=O)N[C@@H](CCCNC(=N)N)C(=O)N[C@@H](CCCNC(=N)N)C(=O)N[C@H](C(=O)N[C@@H](CCCCN)C(=O)N[C@@H](CCCNC(=N)N)C(=O)O)[C@@H](C)O (H-AKRRTKR-OH)	4.2	–	0.4	–
CC(C)C[C@H](NC(=O)[C@@H](N)CC(C)C)C(=O)N[C@@H](CCCNC(=N)N)C(=O)N[C@@H](CCCNC(=N)N)C(=O)N[C@@H](C)C(=O)N[C@@H](CCCCN)C(=O)N[C@@H](CCCNC(=N)N)C(=O)O (H-LLRRAKR-OH)	36	–	0.34	–

Source: ChEMBL document CHEMBL2176991 (J Med Chem, 2012)
